Assay outcomes from PubChem BioAssay.
XiGFP reactiv – activators of X-chromosome reactivation in mouse fibroblasts. XiGFP mouse fibroblasts, % GFP-positive cells imaging, 3 d; cells co-treated with 5-aza-dC sensitizer; scaled so ellipticine positive control = 100%. activation, % at 7.58 µM. 0.055% of 360,000 active. AID 743238;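 active = mean normalized replicate activation at least 10% and every replicate at or above 10%; inconclusive = only one of the two criteria met; inactive = mean below 10% and not all replicates reach 10%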;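 also: 0% = median of on-plate neutral control wells and 100% = ellipticine 6 µM median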
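assay system = SV40-immortalized XiGFP fibroblast cells, line 68-5-11 | buffer or medium = DMEM plus 5-aza-dC sensitizer | doses = single-point pinned compound dosing | times = 3-day compound exposure, then 15 min fixation at room temperature | benchmarks = positive control ellipticine, 6 µM final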
DENV2 CPE – DENV2-induced cell death inhibition; DENV2-infected cells, cytopathic effect rescue, plate reader; CPE inhibition, % at 9.99 µM; 1.7% of 350,000 active; in the data active = CPE inhibition above about 20%, passing the limit was not always enough; inconclusive = no clear call, values can overlap the other calls; tested in BHK-21 cells;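 also: 0% = median of neutral control wells and 100% = median of positive control wells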
CFTR F508del cor – correctors of CFTR F508del function in bronchial epithelial cells; CFBE cells, YFP halide quenching; stimulated with forskolin plus potentiator P3; % fluorescence drop versus neutral controls; activity (quench increase), % at 7.58 µM; 0.36% of 350,000 active; AID 720511;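 active = mean added fluorescence quench of at least 8% versus neutral control, with both replicates also reaching 8%; inconclusive = only one of the mean or replicate conditions met; inactive = mean below 8% and not both replicates reaching 8%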;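 also: cells transiently co-express mutant CFTR-F508del with the halide-sensitive YFP; corrector assay measuring rescue of mutant channel to the surface after 24 h compound exposure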
Cneo AK release – causes C. neoformans cell lysis; lysis activity, % at 15 µM; 0.2% of 360,000 active; adenylate kinase release luminescence, 4 h; normalised: neutral wells 0, clomiphene wells 100;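 active = mean lysis activity across replicates of at least 80%, whatever share of replicates individually reach that level; inactive = mean lysis activity below 80%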
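read-out = cell lysis signal | test system = log-phase Cryptococcus neoformans yeast cells | input = cells at 5 × 10^6 per mL | medium = fresh YPD growth medium | signal = luminescent adenylate kinase detection reagent | timing = 4 h at 37 °C static, read 1 h later | dosing = single dose | controls = Clomiphene as positive lysis control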
FN deposit inh – fibronectin deposition inhibition. 0.086% of 350,000 active. AID 743247. AH1F fibroblasts, Alexa488-fibronectin deposition fluorescence, overnight. inhibition, % at 12.6 µM;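 active = mean inhibition across replicates of 30% or more, regardless of how many single replicates reach that level; inconclusive = mean under 30% yet at least half of replicates reach 30%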;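 also: positive control wells lacked labelled fibronectin entirely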
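Measured by – fluorescence 485/525 nm · System – AH1F fibroblast monolayer, labelled fibronectin deposition · Amount – 10000 cells per well · Buffer or medium – serum-reduced DMEM (2% serum) · Doses – single dose, pinned · Also added – fluorescent fibronectin at 24 nM final · Schedule – 1 h cell attachment, overnight exposure to compound and label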
PGC1a acetyl inh – PGC1a acetylation modulation, inhibitor mode; 0.17% of 350,000 active; AID 651687; inhibition, % at 15.6 µM; U2OS PGC1a acetylation, AlphaScreen anti-acetyl-lysine; with virally co-expressed GCN5 acetyltransferase;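 active = every replicate shows inhibition of at least 40%; inconclusive = mean inhibition at least 40% but some replicate below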;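 also: 0% = neutral control wells and 100% = positive control wells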
The depositor's hits bear a star; ? = inconclusive; nt = no result given; ! = not active in a repeat. Most compounds without a hit are left out; they make up all but 1.9% or so of the library.

SMILES	XiGFP reactiv	DENV2 CPE	CFTR F508del cor	Cneo AK release	FN deposit inh	PGC1a acetyl inh
COc1ccc2c3c([nH]c2c1)[C@@H](CO)N(C(=O)Nc1cccc(F)c1)CC31CCN(CC2CC2)CC1	0.2	-9.4	1.6	nt	nt	-14.1
CO[C@@H]1CN(C)C(=O)c2cc(NS(=O)(=O)C3CCCCC3)ccc2OC[C@H](C)NC[C@@H]1C	nt	-0.5	-2.4	85.6*	nt	5.5
CCCNC(=O)NC[C@@H]1[C@H](c2ccc(C3=CCCCC3)cc2)[C@@H](CO)N1C(C)=O	0.1	-8.2	3.8	-2.7	0.3	-5.5
Cc1ccccc1NC(=O)C[C@H]1CC[C@H]2[C@@H](COc3ccc(NC(=O)c4ccc(Cl)cc4)cc3C(=O)N2C)O1	0.0	nt	nt	nt	-11.6	nt
CN(C)C(=O)c1ccc(-c2ccc([C@H]3[C@H](CO)N4CCCCN(CCC(F)(F)F)C[C@@H]34)cc2)cc1	0.1	12.4	2.1	96.0*	nt	13.9
Cc1nc2ccc(C(=O)NC(C)(C)C)cn2c1N(C)C(=O)CCc1ccccc1	0.3	34.5*	-3.2	0.0	0.8	nt
CO[C@H]1CN(C)C(=O)c2ccc(NC(=O)NC(C)C)cc2OC[C@@H](C)N(Cc2ccccc2)C[C@H]1C	1.0	7.3	-0.6	-1.7	-1.9	3.5
COc1ccc(NC(=O)N(C)C[C@@H]2Oc3ncc(C#Cc4ccc(F)cc4)cc3C(=O)N([C@H](C)CO)C[C@@H]2C)cc1	-1.1	62.6*	-2.4	-0.5	6.4	14.6
COc1ccc(-c2ccc(C3[C@H]4CNC[C@@H]3N4C(=O)Nc3ccc4c(c3)OCO4)cc2)cc1 (some centres not stated)	0.3	24.6*!	-0.9	nt	5.0	nt
O=C(C[C@@H]1CC[C@@H](NS(=O)(=O)c2ccccc2)[C@@H](CO)O1)N1CCc2ccccc2C1	0.2	-0.7	-2.4	-1.6	nt	-3.6
COc1cc(C(=O)Nc2ccccc2C(=O)Nc2ccccn2)cc(OC)c1OC	0.1	-5.7	12.7*	6.9	12.7	7.8
C[C@@H]1CN([C@@H](C)CO)C(=O)c2cc(N(C)C)ccc2O[C@H]1CN(C)Cc1ccccc1	-1.0	?	1.3	-5.8	nt	-7.1
Cc1ccc(S(=O)(=O)N[C@H]2C=C[C@@H](CC(=O)NCc3ccncn3)O[C@H]2CO)cc1	-0.1	0.2	-2.3	-3.9	nt	-2.7
CS(=O)(=O)N1[C@@H](CO)[C@@H](c2ccccc2)C12CN(Cc1cc(F)ccc1F)C2	0.0	40.1*	-2.2	nt	3.3	-6.0
NC(=O)c1cc(Cl)cn(-c2ccccc2)c1=O	0.3	82.5*	1.2	0.7	2.4	-3.6
CC(C)NC(=O)N(C)C[C@H]1Oc2ccc(NS(C)(=O)=O)cc2C(=O)N([C@H](C)CO)C[C@@H]1C	-1.2	-9.3	-4.0	-2.8	-4.6	14.4
S=C(NCCc1ccc(Cl)cc1)NCc1ccccc1	nt	nt	nt	114.5*	nt	-3.4
COc1cccc(C#Cc2cnc3c(c2)C(=O)N([C@H](C)CO)C[C@H](C)[C@H](CN(C)C(C)=O)O3)c1	-0.8	3.2	1.6	-0.2	-9.3	-8.2
CC(C)(C)NC(=O)C(c1cccc2ccccc12)n1c(=O)c(-c2ccco2)nc2ccccc21 (configuration not stated)	0.0	0.0	2.5	nt	-11.5	nt
CO[C@@H]1CN(C)C(=O)c2cc(NC(=O)Nc3ccccc3Cl)ccc2OC[C@@H](C)NC[C@@H]1C	0.1	1.6	-1.1	0.0	3.7	-1.2
CC(=O)c1c(C)[nH]c(C(=O)NC2CCCCC2)c1C	nt	nt	nt	2.8	nt	1.7
C[C@H]1CN([C@@H](C)CO)S(=O)(=O)c2ccc(C#Cc3ccc(F)cc3)cc2O[C@H]1CN(C)C(=O)NC1CCCCC1	0.0	-11.5	10.1*	2.0	14.9	11.6
COc1ccccc1NC(=O)NCc1ccco1	0.0	5.4	-1.1	nt	0.8	2.1
CN(C(=O)COC(=O)CSc1ccc([N+](=O)[O-])cc1)c1ccccc1	0.4	36.1*	1.6	3.9	nt	3.3
